Laboratory results from ChEMBL document CHEMBL1141077, “Synthesis and structure-activity relationship of a novel series of aminoalkylindoles with potential for imaging the neuronal cannabinoid receptor by positron emission tomography” (J Med Chem, 2005).

The compounds below were run against Cannabinoid receptor 1 (Rattus norvegicus, UniProt P20272) (assay: In vitro binding affinity against rat cannabinoid receptor 1 using 0.5 nM [3H]CP-55940).
Sequence of Cannabinoid receptor 1 (P20272 whole entry): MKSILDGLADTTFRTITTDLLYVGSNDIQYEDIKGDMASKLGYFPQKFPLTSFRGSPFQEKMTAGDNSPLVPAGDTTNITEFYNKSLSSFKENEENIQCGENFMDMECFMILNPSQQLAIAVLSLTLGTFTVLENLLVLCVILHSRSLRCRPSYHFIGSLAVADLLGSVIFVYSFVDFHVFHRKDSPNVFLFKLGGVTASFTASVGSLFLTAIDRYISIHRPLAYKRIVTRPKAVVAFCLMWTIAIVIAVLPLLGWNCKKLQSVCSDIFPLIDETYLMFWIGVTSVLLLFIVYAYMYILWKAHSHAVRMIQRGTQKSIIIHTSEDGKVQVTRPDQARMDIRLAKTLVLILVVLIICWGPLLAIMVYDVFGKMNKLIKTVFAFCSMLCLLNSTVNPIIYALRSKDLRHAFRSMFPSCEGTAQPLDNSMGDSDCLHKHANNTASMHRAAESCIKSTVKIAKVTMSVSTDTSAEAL
In short: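 Competition binding on membranes from frozen Sprague-Dawley rat cerebellum (0.6 mg tissue per tube) in pH 7.4 buffer: 50 mM Tris-HCl, 3 mM MgCl2, 1 mM EDTA, 0.5% fat-free BSA. Incubated 1 h at 30 °C with serial ligand dilutions. Nonspecific binding determined with excess unlabelled CP-55940. GF/C filtration, scintillation counting, quadruplicate. Ki from IC50 via Cheng-Prusoff, Kd 0.5 nM.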
Compound `CN1CCCCC1Cn1cc(C(=O)c2ccc(F)c3ccccc23)c2ccccc21` (stereo not given) has a Ki of 0.7 nM.
With `CN1CCCCC1Cn1nc(C(=O)c2cccc3ccccc23)c2ccccc21` (stereo not given) the Ki was 1.4 nM.
`CN1CCCCC1Cn1cc(C(=O)c2cccc3cc(O)ccc23)c2ccccc21` (stereo not given) was tested, and the Ki was 4 nM.
Work on `CN1CCCCC1Cn1cc(C(=O)c2ccc(C#N)c3ccccc23)c2ccccc21` (stereo not given) yielded a Ki of 1.1 nM.
With `CN1CCCCC1Cn1cc(C(=O)c2ccc(Br)c3ccccc23)c2ccccc21` (stereo not given) the Ki was 1.7 nM.
Work on `COc1ccc(C(=O)c2cn(CC3CCCCN3C)c3ccccc23)c2ccccc12` (stereo not given) yielded a Ki of 2.3 nM.
In the case of `CN1CCCCC1Cn1cc(C(=O)c2ccc([N+](=O)[O-])c3ccccc23)c2ccccc21` (stereo not given), the Ki is reported as 12.4 nM.
`CN1CCCCC1Cn1cc(C(=O)Nc2cccc3ccccc23)c2ccccc21` (stereo not given) gave a Ki of 100 nM.
`CN1CCCCC1Cn1cc(C(=O)N2CCCC3CCCCC32)c2ccccc21` (stereo not given) showed a Ki of 12 nM.
`CN1CCCCC1Cn1cc(C(=O)c2ccc(CCO)c3ccccc23)c2ccccc21` (stereo not given) gave a Ki of 1.3 nM.
`CN1CCCCC1Cn1cc(C(=O)c2ccccc2I)c2ccccc21` (stereo not given) showed a Ki of 1.2 nM.
Work on `Cc1ccc(C(=O)c2cn(CC3CCCCN3C)c3ccccc23)c2ccccc12` (stereo not given) yielded a Ki of 1.1 nM.
`CN1CCCCC1Cn1cc(C(=O)c2ccc(O)c3ccccc23)c2ccccc21` (stereo not given) gave a Ki of 2.2 nM.
`Cc1ccc2ccccc2c1C(=O)c1cn(CC2CCCCN2C)c2ccccc12` (stereo not given) gave a Ki of 7.8 nM.
`CN1CCCCC1Cn1cc(C(=O)c2cccc3ccccc23)c2ccccc21` (stereo not given) gave a Ki of 0.9 nM.
